The structures appear in SMILES notation.

The record followed here is ChEMBL document CHEMBL4342456, “Preventing Morphine-Seeking Behavior through the Re-Engineering of Vincamine's Biological Activity” (J Med Chem, 2020).

The target of assay [1] is T1, Neuropeptide S receptor (Homo sapiens, UniProt Q6W5P4).
T1 sequence (Q6W5P4 whole entry): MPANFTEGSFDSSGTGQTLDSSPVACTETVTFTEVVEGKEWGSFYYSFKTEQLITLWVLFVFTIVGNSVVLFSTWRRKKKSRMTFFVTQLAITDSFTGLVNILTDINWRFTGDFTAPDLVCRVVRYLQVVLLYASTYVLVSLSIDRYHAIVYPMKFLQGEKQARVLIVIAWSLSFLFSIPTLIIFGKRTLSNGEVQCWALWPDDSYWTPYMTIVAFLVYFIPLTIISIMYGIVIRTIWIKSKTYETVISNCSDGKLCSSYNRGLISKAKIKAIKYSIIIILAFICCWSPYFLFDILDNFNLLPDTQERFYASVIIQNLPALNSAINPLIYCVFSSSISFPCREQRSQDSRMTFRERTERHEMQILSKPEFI
The assay can be described thus: Antagonist activity at human Gq-coupled NPSR1b expressed in human U2OS cells assessed as inhibition in neuropeptide S-induced beta-arrestin 2 recruitment incubated for 30 mins followed by neuropeptide S addition and measured after 90 or 180 mins by pathhunter beta-arrestin assay. Format: cell-based. The gist of the method: (§1)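 PathHunter beta-arrestin recruitment, antagonist mode, run at DiscoverX. Cells seeded and held at 37 °C, then preincubated with test sample for 30 min at 37 °C or room temperature (1% vehicle). Agonist then added at EC80 for 90 or 180 min. […] IC50 comes from concentration–response runs in the same format.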

The target in assay [2] is C-C chemokine receptor type 8 (Homo sapiens, UniProt P51685). The assay can be described thus: Antagonist activity at human CCR8 expressed in CHOK1 cells assessed as reduction in CCL1-induced beta-arrestin 2 recruitment incubated for 30 mins followed by CCL1 addition and measured after 90 or 180 mins by pathhunter beta-arrestin assay. Format: cell-based. The method in brief: as §1

Assay [3] concerns the target T2, Prolactin-releasing peptide receptor (Homo sapiens, UniProt P49683).
T2 sequence (P49683 whole entry): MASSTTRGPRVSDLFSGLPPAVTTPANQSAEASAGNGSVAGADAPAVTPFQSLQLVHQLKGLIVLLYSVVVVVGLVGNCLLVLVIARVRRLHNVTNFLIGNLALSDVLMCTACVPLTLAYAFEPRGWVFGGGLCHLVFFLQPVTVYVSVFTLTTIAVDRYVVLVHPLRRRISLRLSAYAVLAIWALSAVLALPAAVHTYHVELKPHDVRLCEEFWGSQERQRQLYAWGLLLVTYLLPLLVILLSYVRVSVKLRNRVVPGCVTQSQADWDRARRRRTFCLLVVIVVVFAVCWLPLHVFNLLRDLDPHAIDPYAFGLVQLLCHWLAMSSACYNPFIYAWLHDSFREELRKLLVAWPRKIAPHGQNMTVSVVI
The experiment in a line: Antagonist activity at human Gq-coupled PRLHR expressed in CHOK1 cells assessed as inhibition in prolactin releasing peptide (1 to 31)-induced beta-arrestin 2 recruitment incubated for 30 mins followed by prolactin releasing peptide (1 to 31) addition and measured after 90 or 180 mins by pathhunter beta-arrestin assay. In kind it is cell-based. The method in brief: as §1

Assay [4] concerns the target Cannabinoid receptor 1 (Homo sapiens, UniProt P21554). The assay can be described thus: Antagonist activity at human Gi/o-coupled CNR1 expressed in CHOK1 cells assessed as inhibition in CP55940-induced beta-arrestin 2 recruitment incubated for 30 mins followed by CP55940 addition and measured after 90 or 180 mins by pathhunter beta-arrestin assay. In kind it is cell-based. The method in brief: as §1

The target of assay [5] is T3, Glucose-dependent insulinotropic receptor (Homo sapiens, UniProt Q8TDV5).
T3 sequence (Q8TDV5 whole entry): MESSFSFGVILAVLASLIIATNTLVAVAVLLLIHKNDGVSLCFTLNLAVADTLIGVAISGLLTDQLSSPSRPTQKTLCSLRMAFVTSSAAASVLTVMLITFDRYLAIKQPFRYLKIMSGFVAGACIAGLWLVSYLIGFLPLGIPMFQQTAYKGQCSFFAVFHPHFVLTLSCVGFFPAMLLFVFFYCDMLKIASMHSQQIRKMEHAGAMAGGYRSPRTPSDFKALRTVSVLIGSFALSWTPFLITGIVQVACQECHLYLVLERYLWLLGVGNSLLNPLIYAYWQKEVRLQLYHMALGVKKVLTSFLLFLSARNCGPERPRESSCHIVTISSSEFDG
The assay can be described thus: Antagonist activity at human GPR119 expressed in human HEK293 cells assessed as inhibition in agonist-induced beta-arrestin 2 recruitment incubated for 30 mins followed by agonist addition and measured after 90 or 180 mins by pathhunter beta-arrestin assay. In kind it is cell-based. The method in brief:
as §1

For assay [6], the target named is Prostacyclin receptor (Homo sapiens, UniProt P43119). The assay can be described thus: Antagonist activity at human Gs-coupled PTGIR assessed as inhibition in beraprost-induced beta-arrestin 2 recruitment incubated for 30 mins followed by beraprost- addition and measured after 90 or 180 mins by pathhunter beta-arrestin assay. The gist of the method: as §1
The target of assay [7] is Cannabinoid receptor 2 (Homo sapiens, UniProt P34972). The assay can be described thus: Antagonist activity at human Gi/o-coupled CNR2 expressed in CHOK1 cells assessed as inhibition in CP55940-induced beta-arrestin 2 recruitment incubated for 30 mins followed by CP55940 addition and measured after 90 or 180 mins by pathhunter beta-arrestin assay. Format: cell-based. The method in brief: as §1
Chain of Cannabinoid receptor 2 (P34972 whole entry): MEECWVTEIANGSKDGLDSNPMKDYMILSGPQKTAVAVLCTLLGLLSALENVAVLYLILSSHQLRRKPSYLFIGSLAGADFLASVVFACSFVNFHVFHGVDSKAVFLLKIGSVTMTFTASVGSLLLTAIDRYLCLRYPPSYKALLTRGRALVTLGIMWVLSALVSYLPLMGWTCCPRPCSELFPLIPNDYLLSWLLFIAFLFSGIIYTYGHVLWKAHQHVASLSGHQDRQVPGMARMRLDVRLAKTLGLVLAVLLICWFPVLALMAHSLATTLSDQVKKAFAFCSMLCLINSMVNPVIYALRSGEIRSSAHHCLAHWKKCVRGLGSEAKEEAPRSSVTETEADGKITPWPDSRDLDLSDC

Chain of Prostacyclin receptor (P43119 whole entry): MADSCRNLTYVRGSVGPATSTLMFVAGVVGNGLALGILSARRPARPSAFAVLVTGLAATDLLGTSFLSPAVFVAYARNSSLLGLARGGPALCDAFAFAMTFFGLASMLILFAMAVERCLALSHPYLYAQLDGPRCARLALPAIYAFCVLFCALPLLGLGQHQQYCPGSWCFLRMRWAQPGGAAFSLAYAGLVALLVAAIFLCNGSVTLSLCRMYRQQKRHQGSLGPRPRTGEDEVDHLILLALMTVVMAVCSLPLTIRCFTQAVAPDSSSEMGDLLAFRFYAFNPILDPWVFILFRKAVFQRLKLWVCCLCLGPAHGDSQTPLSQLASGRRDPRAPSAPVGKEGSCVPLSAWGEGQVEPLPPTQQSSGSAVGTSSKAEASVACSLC
Chain of C-C chemokine receptor type 8 (P51685 whole entry): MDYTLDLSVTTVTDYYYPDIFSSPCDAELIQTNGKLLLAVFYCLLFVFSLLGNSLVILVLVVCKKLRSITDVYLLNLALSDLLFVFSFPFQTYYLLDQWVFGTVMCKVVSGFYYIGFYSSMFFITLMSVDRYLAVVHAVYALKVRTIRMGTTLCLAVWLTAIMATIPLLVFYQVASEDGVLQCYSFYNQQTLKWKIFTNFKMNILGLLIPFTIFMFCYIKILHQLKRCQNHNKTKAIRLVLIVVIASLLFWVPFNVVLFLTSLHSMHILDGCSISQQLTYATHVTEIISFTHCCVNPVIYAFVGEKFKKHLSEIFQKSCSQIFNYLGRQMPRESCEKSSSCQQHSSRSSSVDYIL
Chain of Cannabinoid receptor 1 (P21554 whole entry): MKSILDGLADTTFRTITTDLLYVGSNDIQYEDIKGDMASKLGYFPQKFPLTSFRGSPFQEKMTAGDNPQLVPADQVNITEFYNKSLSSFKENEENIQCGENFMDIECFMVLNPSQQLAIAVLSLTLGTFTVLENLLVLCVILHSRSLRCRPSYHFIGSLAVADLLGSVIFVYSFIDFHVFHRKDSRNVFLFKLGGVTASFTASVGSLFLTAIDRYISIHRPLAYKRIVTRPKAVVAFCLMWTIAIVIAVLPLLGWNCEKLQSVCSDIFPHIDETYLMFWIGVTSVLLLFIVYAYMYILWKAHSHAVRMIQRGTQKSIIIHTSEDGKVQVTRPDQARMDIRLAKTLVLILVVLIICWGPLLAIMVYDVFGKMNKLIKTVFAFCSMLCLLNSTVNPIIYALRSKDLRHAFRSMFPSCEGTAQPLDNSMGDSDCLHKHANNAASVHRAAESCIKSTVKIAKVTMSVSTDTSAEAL

On to `CC[C@]12C=C(C(=O)OC)n3c(c(CCNC(=O)c4ccc(Br)cc4)c4ccccc43)[C@H]1N(C#N)CCC2`, for which the IC50 is 5.77 µM in assay [1], 5.2 µM in assay [2] and 2.43 µM in assay [3].

As to `CC[C@]12CCCN(C(=O)c3cccc(Br)c3)CCc3c(n(c4ccccc34)C(=O)C1)[C@@H]2OC`, the IC50 was 4.95 µM in assay [4]; 4.62 µM in assay [5]; 3.9 µM in assay [1]; 12.5 µM in assay [6]; 13.8 µM in assay [3]; 25.7 µM in assay [7].
